Source: ChEMBL document CHEMBL4373711, “Development of 3,5-Dinitrophenyl-Containing 1,2,4-Triazoles and Their Trifluoromethyl Analogues as Highly Efficient Antitubercular Agents Inhibiting Decaprenylphosphoryl-β-d-ribofuranose 2'-Oxidase” (J Med Chem, 2019)
In brackets after ≈: the same amount, converted by molar mass. Activity calls are given as the source filed them. The calls are words filed in the database; no cut-off is given here.

How the values were obtained:
[1] = tested on: Mycobacterium tuberculosis; assay: Antimycobacterial activity against Mycobacterium tuberculosis H37Rv CNCTC My 331/88 after 21 days; type: functional; details: H37Rv CNCTC My 331/88, 504 h
Summary of the method: (§1)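 M. tuberculosis strains (H37Rv and clinical MDR/XDR isolates) tested by microdilution in Šula's semisynthetic medium. Compounds were dissolved in DMSO and tested at 32 to 0.03 µM in twofold steps. Inoculum was a 1.0 McFarland suspension diluted 10-3. Plates were incubated at 37 °C and read at 14 and 21 days.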

Mycobacterium avium [2] = assay: Antimycobacterial activity against Mycobacterium avium CNCTC My 330/88 after 14 days; type: functional; details: CNCTC My 330/88, 336 h
Summary of the method: (§2)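 M. avium was tested by microdilution in Šula's semisynthetic medium, with compounds dissolved in DMSO and serially diluted from 1000 down to 1. Inoculum was a 1.0 McFarland suspension diluted 10-5. Plates were incubated at 37 °C and read at 14 and 21 days. […] Isoniazid and rifampicin served as standards.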

Mycobacterium avium [3] = assay: Antimycobacterial activity against Mycobacterium avium CNCTC My 330/88 after 21 days; type: functional; details: CNCTC My 330/88, 504 h; summary of the method: as §2
Mycobacterium kansasii = assay: Antimycobacterial activity against Mycobacterium kansasii CNCTC My 235/80 after 7 days; type: functional; details: CNCTC My 235/80, 168 h
Summary of the method: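 Microdilution in Šula's semisynthetic medium; compounds in DMSO at 32–0.03 µM. Inoculum from 1.0 McFarland suspension diluted 10-4. […] Isoniazid and rifampicin as reference drugs.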

[4] = tested on: Mycobacterium tuberculosis; assay: Antimycobacterial activity against XDR Mycobacterium tuberculosis Praha 131 after 14 days; type: functional; details: Praha 131, 336 h; summary of the method: as §1
[5] = tested on: Mycobacterium tuberculosis; assay: Antimycobacterial activity against XDR Mycobacterium tuberculosis Praha 131 after 21 days; type: functional; details: Praha 131, 504 h; summary of the method: as §1
Staphylococcus aureus = assay: Antibacterial activity against methicillin-resistant Staphylococcus aureus subsp. aureus ATCC 43300 CCM 4750 at highest concentration measured after 24 to 48 hrs by alamar blue dye based broth microdilution assay; type: functional, organism-based
Enterococcus faecalis = assay: Antibacterial activity against Enterococcus faecalis ATCC 29212 CCM 4224 at highest concentration measured after 24 to 48 hrs by alamar blue dye based broth microdilution assay; type: functional, organism-based
Escherichia coli = assay: Antibacterial activity against Escherichia coli ATCC 25922 CCM 3954 at highest concentration measured after 24 to 48 hrs by alamar blue dye based broth microdilution assay; type: functional, organism-based
Klebsiella pneumoniae = assay: Antibacterial activity against Klebsiella pneumoniae at highest concentration measured after 24 to 48 hrs by alamar blue dye based broth microdilution assay; type: functional, organism-based
Candida albicans = assay: Antifungal activity against Candida albicans ATCC 24433 CCM 8320 at highest concentration measured after 24 to 48 hrs by alamar blue dye based broth microdilution assay; type: functional, organism-based
Pichia kudriavzevii = assay: Antifungal activity against Candida krusei ATCC 6258 CCM8271 at highest concentration measured after 24 to 48 hrs by alamar blue dye based broth microdilution assay; type: functional, organism-based
Aspergillus flavus = assay: Antifungal activity against Aspergillus flavus CCM 8363 at highest concentration measured after 24 to 48 hrs by alamar blue dye based broth microdilution assay; type: functional, organism-based
Lichtheimia corymbifera = assay: Antifungal activity against Lichtheimia corymbifera CCM 8077 at highest concentration measured after 24 to 48 hrs by alamar blue dye based broth microdilution assay; type: functional, organism-based
[6] = tested on: Trichophyton interdigitale; assay: Antifungal activity against Trichophyton interdigitale ATCC 9533 CCM 8377 at highest concentration measured after 72 to 120 hrs by alamar blue dye based broth microdilution assay; type: functional
[7] = biological target: T1, Decaprenylphosphoryl-beta-D-ribose oxidase (Mycobacterium smegmatis (strain ATCC 700084 / mc(2)155)) (UniProt A0R607); assay: Inhibition of DprE1 in Mycolicibacterium smegmatis MC2 155 lysate assessed as reduction in epimerization of P[14C]RPP to DP[14C]A at 700 uM measured after 1.5 hrs in presence of NADH by TLC-based autoradiography; type: subcellular
T1 sequence (whole entry): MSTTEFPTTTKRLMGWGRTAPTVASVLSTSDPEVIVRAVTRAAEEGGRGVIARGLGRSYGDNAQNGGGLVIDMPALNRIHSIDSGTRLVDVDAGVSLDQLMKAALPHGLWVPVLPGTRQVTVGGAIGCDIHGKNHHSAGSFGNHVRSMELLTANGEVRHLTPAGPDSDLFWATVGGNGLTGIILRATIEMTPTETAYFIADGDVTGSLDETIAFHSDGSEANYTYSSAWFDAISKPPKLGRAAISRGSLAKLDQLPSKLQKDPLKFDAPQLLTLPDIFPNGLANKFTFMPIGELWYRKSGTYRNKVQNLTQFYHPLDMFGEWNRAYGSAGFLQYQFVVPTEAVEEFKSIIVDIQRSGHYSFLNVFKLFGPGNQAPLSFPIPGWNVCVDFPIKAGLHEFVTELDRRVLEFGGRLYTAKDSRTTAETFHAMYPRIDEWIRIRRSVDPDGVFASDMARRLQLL
Summary of the method: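 Cell-free DPA synthesis used a membrane/cell-envelope fraction (430 µg), spun at 100 000 × g, from sonicated M. smegmatis mc2155. The fraction was incubated 1.5 h with 15,000 dpm P[14C]RPP and NADH. BTZ was used at 70 µM and test compounds at 700 µM final, both added from DMSO stocks. Lipids were extracted, 25% was resolved by TLC, and autoradiography ran 8 days at -80 °C.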

[8] = biological target: T2, Decaprenylphosphoryl-beta-D-ribose oxidase (Mycobacterium tuberculosis (strain ATCC 25618 / H37Rv)) (UniProt P9WJF1); assay: Inhibition of DprE1 in Mycobacterium tuberculosis H37Rv assessed as accumulation of trehalose dimycolates at 10 times MIC measured after 24 hrs in presence of [14C]-acetate by TLC-based autoradiography
T2 sequence (whole entry): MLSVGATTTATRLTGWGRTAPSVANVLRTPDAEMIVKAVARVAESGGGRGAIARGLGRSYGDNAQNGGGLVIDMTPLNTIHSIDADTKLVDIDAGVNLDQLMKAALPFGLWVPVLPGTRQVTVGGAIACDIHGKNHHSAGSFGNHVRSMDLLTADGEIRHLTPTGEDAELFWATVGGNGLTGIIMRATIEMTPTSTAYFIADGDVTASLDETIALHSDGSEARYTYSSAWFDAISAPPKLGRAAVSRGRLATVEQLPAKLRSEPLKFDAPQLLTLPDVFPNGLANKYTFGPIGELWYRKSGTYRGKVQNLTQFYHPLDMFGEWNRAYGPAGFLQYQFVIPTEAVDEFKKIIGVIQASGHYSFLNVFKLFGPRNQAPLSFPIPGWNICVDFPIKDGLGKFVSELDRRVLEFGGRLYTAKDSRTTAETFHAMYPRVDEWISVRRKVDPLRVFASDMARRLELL
Summary of the method: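 M. tuberculosis H37Rv cultures were exposed to compound at final 10× or 100× MIC, or to DMSO, together with [14C]-acetate at 1 µCi/ml final. After 24 h, lipids were extracted in CHCl3/CH3OH (2:1) for 2 h at 65 °C and given two Folch washes. Extracts were run on TLC in CHCl3/CH3OH/H2O (20:4:0.5), then autoradiographed for 7 days at -80 °C.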

| Structure (SMILES) | MIC99 [1] [µM] | MIC99 (Mycobacterium avium [2]) [µM] | MIC99 (Mycobacterium avium [3]) [µM] | MIC99 (Mycobacterium kansasii) [µM] | MIC99 [4] [µM] | MIC99 [5] [µM] | Activity (Staphylococcus aureus) | Activity (Enterococcus faecalis) | Activity (Escherichia coli) | Activity (Klebsiella pneumoniae) | Activity (Candida albicans) | Activity (Pichia kudriavzevii) | Activity (Aspergillus flavus) | Activity (Lichtheimia corymbifera) | Activity [6] | DprE1 inhibition (active/not active) [7] | inhibition [8] |
| --- | --- | --- | --- | --- | --- | --- | --- | --- | --- | --- | --- | --- | --- | --- | --- | --- | --- |
| O=[N+]([O-])c1cc(-c2nnc(SCc3ccccc3)n2Cc2ccccc2)cc([N+](=O)[O-])c1 | 0.03 (≈ 0.0134 µg/mL) | 125 (≈ 55.9 µg/mL) | 125 (≈ 55.9 µg/mL) | 0.03 (≈ 0.0134 µg/mL) | 0.03 (≈ 0.0134 µg/mL) | 0.03 (≈ 0.0134 µg/mL) | inactive | inactive | inactive | inactive | inactive | inactive | inactive | inactive | inactive | Active | inactive |
| CCCCCCn1c(SCc2cc([N+](=O)[O-])cc([N+](=O)[O-])c2)nnc1-c1ccccc1 | 2 (≈ 0.883 µg/mL) | 250 (≈ 110 µg/mL) | 250 (≈ 110 µg/mL) | 1 (≈ 0.442 µg/mL) | 2 (≈ 0.883 µg/mL) | 4 (≈ 1.77 µg/mL) | inactive | inactive | inactive | inactive | inactive | inactive | inactive | inactive | inactive | inactive | inactive |
| COc1ccc(Cn2c(SCc3cc([N+](=O)[O-])cc([N+](=O)[O-])c3)nnc2-c2ccccc2)cc1 | 2 (≈ 0.955 µg/mL) | 250 (≈ 119 µg/mL) | 250 (≈ 119 µg/mL) | 1 (≈ 0.478 µg/mL) | 2 (≈ 0.955 µg/mL) | 4 (≈ 1.91 µg/mL) | inactive | inactive | inactive | inactive | inactive | inactive | inactive | inactive | inactive | inactive | inactive |
| O=[N+]([O-])c1cc(-c2nnc(SCc3ccccc3)n2Cc2ccccc2)cc(C(F)(F)F)c1 | 0.03 (≈ 0.0141 µg/mL) | 250 (≈ 118 µg/mL) | 250 (≈ 118 µg/mL) | 0.03 (≈ 0.0141 µg/mL) | 0.06 (≈ 0.0282 µg/mL) | 0.06 (≈ 0.0282 µg/mL) | inactive | inactive | inactive | inactive | inactive | inactive | inactive | inactive | inactive | Active | Active |
| COc1ccc(CSc2nnc(-c3cc([N+](=O)[O-])cc([N+](=O)[O-])c3)n2Cc2ccccc2)cc1 | 0.03 (≈ 0.0143 µg/mL) | 62 (≈ 29.6 µg/mL) | 62 (≈ 29.6 µg/mL) | 0.03 (≈ 0.0143 µg/mL) | 0.03 (≈ 0.0143 µg/mL) | 0.03 (≈ 0.0143 µg/mL) | inactive | inactive | inactive | inactive | inactive | inactive | inactive | inactive | inactive | Active | inactive |
| COc1ccc(CSc2nnc(-c3cc([N+](=O)[O-])cc(C(F)(F)F)c3)n2Cc2ccccc2)cc1 | 0.5 (≈ 0.25 µg/mL) | 250 (≈ 125 µg/mL) | 250 (≈ 125 µg/mL) | 0.5 (≈ 0.25 µg/mL) | 0.5 (≈ 0.25 µg/mL) | 1 (≈ 0.501 µg/mL) | inactive | inactive | inactive | inactive | inactive | inactive | inactive | inactive | inactive | Active | Active |
